Calls of active or inactive are those of the source.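 The calls were made as follows, unless noted: active = GFP response above 150% of the DMSO level; inconclusive = fewer than 70 events counted for a yeast strain; inactive = the rest.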
Legend:
[1] = RPL19A-GFP modulators, yeast TOR pathway, confirmation, cell-based, S. cerevisiae, flow cytometry, cherry picks, mother/daughter gates (AID 2270;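 active = GFP response below 50% of the DMSO control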); conditions: S. cerevisiae RPL19A-GFP strain, 3 h, at 10 µM, stronger effect = lower value, 100 = same GFP as DMSO wells
[2] = LAP4-GFP expression modulators in yeast, confirmation, cell-based, cherry picks, flow cytometry, mother/daughter gates (AID 2271;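 active = GFP response above 150% of the DMSO control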;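 also: ratio of sample to DMSO plate mean so 100% equals DMSO level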); conditions: S. cerevisiae LAP4-GFP strain, 3 h, at 10 µM, stronger effect = higher value, 100 means same as DMSO control
Method in brief: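 System – GFP-fusion yeast strain · Amount – 0.2 OD600 cells · Buffer or medium – SC growth medium · Dosing – single test-compound dose, 10 µM final · Schedule – 3 h treatment at 30 °C with rotation · Detection – GFP by flow cytometry · Read-out – per-gate (all, mother, daughter) GFP response vs DMSO · Benchmarks – positive rapamycin (400 ng/mL), negative DMSO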

[3] = modulators of MEP2-GFP levels in yeast, confirmation, S. cerevisiae, flow cytometry GFP, cherry picks (AID 2272;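 active = GFP response above 150% of the DMSO control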;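 also: ratio of well signal to plate DMSO mean so 100% equals DMSO level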); conditions: S. cerevisiae MEP2-GFP strain, 3 h, at 10 µM, stronger effect = higher value
[4] = AGP1-GFP expression modulators, hit retest, confirmation, cell-based, flow cytometry, S. cerevisiae, cherry picks (AID 2273);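 also: median GFP channel fluorescence over the whole cell population gate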; conditions: S. cerevisiae AGP1-GFP strain, 3 h, at 10 µM
[5] = modulators of CIT2-GFP expression in yeast, confirmation, S. cerevisiae, GFP fusion, cherry picks, mother/daughter gates (AID 2274); conditions: S. cerevisiae CIT2-GFP strain, flow cytometry, 3 h, at 10 µM, stronger effect = higher value
[6] = measured here: daughter cell gate
[7] = measured here: mother cell gate
[8] = measured here: daughter cell gate response
[9] = measured here: mother cell gate response

Row | Structure (SMILES) | GFP response vs DMSO [1] | GFP response vs DMSO [1, 6] [%] | GFP response vs DMSO [1, 7] [%] | GFP response relative to DMSO [2] | GFP response relative to DMSO [2, 8] [%] | GFP response relative to DMSO [2, 9] [%] | GFP response vs DMSO [3] | GFP response, % of DMSO [4] | GFP response, % of DMSO [5] | GFP response, % of DMSO [5, 6] [%] | GFP response, % of DMSO [5, 7] [%]
1 | O=C1c2cccc3c([N+](=O)[O-])ccc(c23)C(=O)N1CCc1ccccn1 | 103% (inactive) | 104 | 99.2 | 164% (active) | 157 | 156 | 286% (active) | 120% (inactive) | 158% (active) | 156 | 144
2 | O=C1C2C3C=CC(CNS(=O)(=O)c4ccccc4)(O3)C2C(=O)N1c1ccc(Cl)cc1 (stereo not drawn) | 102% (inactive) | 103 | 102 | 110% (inactive) | 109 | 109 | 114% (inactive) | 99.7% (inactive) | 111% (inactive) | 113 | 108
3 | O=[N+]([O-])c1ccc(N=Nc2c(Cl)cc(O)cc2Cl)cc1 | 91.9% (inactive) | 84.8 | 85.2 | 252% (active) | 150 | 230 | 112% (inactive) | 91.4% (inactive) | 96.4% (inactive) | 96.4 | 82.8
4 | C[C@@H](C(=O)Nc1nc2ccc(F)cc2s1)N1C(=O)C2CC=CCC2C1=O (stereo partly drawn) | 98.7% (inactive) | 97.8 | 98.5 | 103% (inactive) | 101 | 104 | 102% (inactive) | 99.7% (inactive) | 101% (inactive) | 100 | 100
5 | O=C(c1ccccc1)N1CCN(c2ccccc2F)CC1 | 101% (inactive) | 102 | 99.6 | 105% (inactive) | 104 | 96.4 | 103% (inactive) | 99.1% (inactive) | 95.8% (inactive) | 97.6 | 90.4
6 | COc1ccc(/C=C/C(=O)c2ccccc2O)cc1 | 96.8% (inactive) | 96.7 | 98.8 | 102% (inactive) | 99.3 | 99.5 | 102% (inactive) | 102% (inactive) | 99.3% (inactive) | 100 | 98
7 | Cc1c(O)nc(SC2CC(=O)N(c3ccccc3)C2=O)[nH]c1=O (stereo not drawn) | 96.4% (inactive) | 96.5 | 96.7 | 109% (inactive) | 101 | 107 | 99.5% (inactive) | 97.1% (inactive) | 96.4% (inactive) | 98.3 | 96.8
8 | Cc1ccc(S(=O)(=O)N2CCCC2C(=O)OCc2ccco2)cc1 (stereo not drawn) | 103% (inactive) | 103 | 103 | 89% (inactive) | 92.5 | 92.1 | 107% (inactive) | 97.6% (inactive) | 112% (inactive) | 111 | 112
9 | Cc1cc(=O)oc2cc(OC(C)C(=O)NC3CCCC3)ccc12 (stereo not drawn) | 102% (inactive) | 100 | 102 | 95.7% (inactive) | 94.2 | 95.2 | 101% (inactive) | 105% (inactive) | 95.9% (inactive) | 93.8 | 95.6
10 | COc1ccc(CC(=O)Oc2ccccc2C)cc1 | 98% (inactive) | 99.6 | 98.3 | 100% (inactive) | 97.9 | 98.5 | 102% (inactive) | 94.3% (inactive) | 96.4% (inactive) | 96.4 | 95.6
11 | Cn1c(N2CCCC2)nc2c1c(=O)n(Cc1ccc(Cl)cc1)c(=O)n2C | 91.8% (inactive) | 84.5 | 87.5 | 126% (inactive) | 109 | 121 | 94.7% (inactive) | 98.4% (inactive) | 81.4% (inactive) | 77.5 | 76
12 | CC(=O)c1ccc(N2CCN(C(=O)c3ccc(Br)cc3)CC2)c(F)c1 | 111% (inactive) | 95.4 | 110 | 160% (active) | 117 | 160 | 117% (inactive) | 115% (inactive) | 111% (inactive) | 88.1 | 104
13 | CCOC(=O)c1ccc(NC(=O)c2ccc3c(c2)C(=O)N(Cc2cccnc2)C3=O)cc1 | 100% (inactive) | 99.6 | 100 | 94.1% (inactive) | 96 | 94 | 102% (inactive) | 99.3% (inactive) | 99.7% (inactive) | 101 | 98.5
14 | CC(=O)NC1(C(F)(F)F)C(=O)Nc2c1c(=O)[nH]c(=O)n2CCc1ccccc1 (stereo not drawn) | 99.6% (inactive) | 98.4 | 98.6 | 97% (inactive) | 97.5 | 97.3 | 107% (inactive) | 95.7% (inactive) | 88.6% (inactive) | 90.2 | 88.2
15 | O=C(COc1ccccc1)N1CCN(c2ncnc3c2cnn3-c2ccccc2)CC1 | 98.7% (inactive) | 98.4 | 98.6 | 104% (inactive) | 102 | 105 | 101% (inactive) | 97.3% (inactive) | 98.6% (inactive) | 103 | 98.2
16 | Cc1ccc(N2C(=O)C3C4C=CC(CNC(=S)Nc5ccc(F)cc5)(O4)C3C2=O)cc1 (stereo not drawn) | 98.4% (inactive) | 99.9 | 97.5 | 102% (inactive) | 103 | 103 | 108% (inactive) | 105% (inactive) | 110% (inactive) | 110 | 110
17 | CCc1nnc(NC(=O)c2ccc(S(=O)(=O)N3CCCC(C)C3)cc2)o1 (stereo not drawn) | 101% (inactive) | 99.1 | 98.5 | 98.2% (inactive) | 97.5 | 100 | 101% (inactive) | 105% (inactive) | 102% (inactive) | 105 | 99.3

Row | Structure (SMILES) | GFP response vs DMSO [1] | GFP response vs DMSO [1, 6] [%] | GFP response vs DMSO [1, 7] [%] | GFP response relative to DMSO [2] | GFP response relative to DMSO [2, 8] [%] | GFP response relative to DMSO [2, 9] [%] | GFP response vs DMSO [3] | GFP response, % of DMSO [4] | GFP response, % of DMSO [5] | GFP response, % of DMSO [5, 6] [%] | GFP response, % of DMSO [5, 7] [%]
18 | CSC1=NS(=O)(=O)c2c(C)nn(C)c2S1 | 88.7% (inactive) | 91 | 85.8 | 156% (active) | 159 | 152 | 110% (inactive) | 104% (inactive) | 84.7% (inactive) | 90.5 | 78.1
19 | Cc1cccc(Sc2ccc([N+](=O)[O-])cn2)c1 | 98.6% (inactive) | 98.9 | 98 | 92.4% (inactive) | 92 | 92 | 105% (inactive) | 104% (inactive) | 103% (inactive) | 103 | 104
20 | CCC(=O)Oc1oc(-c2ccccc2)nc1C=Nc1ccc(C)cc1 | 103% (inactive) | 103 | 103 | 111% (inactive) | 113 | 113 | 126% (inactive) | 102% (inactive) | 108% (inactive) | 110 | 109
21 | CCc1ccc2c(c1)C1(NN=C(c3cccc4ccccc34)S1)C(=O)N2 (stereo not drawn) | 96% (inactive) | 96.7 | 93.1 | 111% (inactive) | 105 | 114 | 97.2% (inactive) | 102% (inactive) | 93.1% (inactive) | 99.3 | 88.2
22 | Cc1ccc(/C(N)=N/OC(=O)c2ccc(F)cc2)cc1 | 102% (inactive) | 102 | 99.2 | 128% (inactive) | 111 | 129 | 108% (inactive) | 76.8% (inactive) | 134% (inactive) | 121 | 133
23 | Oc1ccc(/C=N/Nc2nc(-c3cccnc3)nc3ccccc23)c(O)c1 | 93.5% (inactive) | 95.3 | 94.6 | 83.8% (inactive) | 84.2 | 82.7 | 101% (inactive) | 101% (inactive) | 106% (inactive) | 108 | 105
24 | CCCCc1nnc(NC(=O)c2nc3nccc(C)n3n2)s1 | 98.7% (inactive) | 98.3 | 99.8 | 96.5% (inactive) | 95 | 96.5 | 106% (inactive) | 104% (inactive) | 109% (inactive) | 109 | 110
25 | CCOC(=O)c1ccc2nc(Nc3nc4ccc(F)cc4s3)sc2c1 | 99.6% (inactive) | 98.1 | 99.3 | 101% (inactive) | 97.5 | 102 | 101% (inactive) | 105% (inactive) | 103% (inactive) | 103 | 103
26 | NC1=NC(=O)C(CC(=O)c2ccc(Cl)cc2)S1 (stereo not drawn) | 99.9% (inactive) | 100 | 99.8 | 106% (inactive) | 99.3 | 107 | 102% (inactive) | 96.7% (inactive) | 96.4% (inactive) | 96.4 | 94.5
27 | Cc1cc(N2CCCCC2)n2nc(C)c(-c3ccccc3)c2n1 | 99.7% (inactive) | 97.3 | 100 | 95% (inactive) | 97.2 | 96.2 | 97.8% (inactive) | 95% (inactive) | 97.8% (inactive) | 96.5 | 97.7
28 | O=C1c2ccsc2SCCN1Cc1c(Cl)cccc1Cl | 102% (inactive) | 99.2 | 102 | 98.7% (inactive) | 97.2 | 102 | 93.5% (inactive) | 93.9% (inactive) | 103% (inactive) | 101 | 104
29 | Oc1ccc(-c2nc3ccccn3c2NCc2ccco2)cc1 | 96.8% (inactive) | 98.4 | 97.1 | 101% (inactive) | 99.2 | 99.3 | 102% (inactive) | 96.2% (inactive) | 103% (inactive) | 105 | 101
30 | Cc1noc2ncnc(Sc3c(Cl)cccc3Cl)c12 | 101% (inactive) | 102 | 99.8 | 94.1% (inactive) | 94.4 | 94 | 100% (inactive) | 88.6% (inactive) | 105% (inactive) | 105 | 104
31 | CCn1c(=O)c(C(C)=O)c(O)c2ccccc21 | 104% (inactive) | 101 | 104 | 89.3% (inactive) | 87.7 | 91 | 96.8% (inactive) | 102% (inactive) | 97.3% (inactive) | 99.2 | 91.9
32 | CCOc1ccccc1N1C(=O)CC(Sc2ncccc2C(=O)O)C1=O (stereo not drawn) | 101% (inactive) | 99 | 102 | 106% (inactive) | 106 | 107 | 120% (inactive) | 98.5% (inactive) | 103% (inactive) | 105 | 102
33 | O=C(CSCc1cccc(Br)c1)N=Nc1c(O)[nH]c2ccccc12 | 76.9% (inactive) | 67.8 | 73 | 126% (inactive) | 102 | 126 | 124% (inactive) | 137% (inactive) | 130% (inactive) | 110 | 129

Source: PubChem BioAssay
